# Measurements: ChEMBL document CHEMBL5724801, “EUbOPEN Chemogenomics Library - Multiplex” (2024)
# “And” between values parts separate entries of the source, which are not always exact repeats. Identical values can stand only once.
# Tested on: HEK-293T
# Experiment: Multiplex assay against HEK293T
# Type: toxicity, cell-based
# Settings: human
# How it was run: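 Imaging took place on a CQ1 microscope at 37°C and 5% CO2 once compound had been added to live cells stained at seeding with Hoechst33342, BioTracker Green Microtubule Cytoskeleton Dye, MitoTracker Red and Annexin V Alexa Fluor 680. CellPathfinder machine-learning gating classed cells as Hoechst high-intensity objects or normal cells, classed normal cells as having healthy, pyknosed or fragmented nuclei, and classed pyknosed cells as mitotic or apoptotic. Tubulin, mitochondrial-mass and membrane-permeability phenotypes are per cents of the healthy-nucleus cells.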
# [1] = 12 h, 1 µM, compound concentration 1 uM
# [2] = 12 h, 10 µM, compound concentration 10 uM
# [3] = 24 h, 1 µM, compound concentration 1 uM
# [4] = 24 h, 10 µM, compound concentration 10 uM
# [5] = 48 h, 1 µM, compound concentration 1 uM
# [6] = 48 h, 10 µM, compound concentration 10 uM
compound,measurement,setting,value
COc1cc2nc(N3CCN(C(=O)c4ccco4)CC3)nc(N)c2cc1OC.Cl [PRAZOSIN HYDROCHLORIDE],Population Apoptotic (%),[1],32% and 56%
same,Population Fragmented Nuclei (%),[1],10% and 6%
same,Population Healthy Nuclei (%),[1],77%
same,Population Hoechst High Intensity Objects (%),[1],6%
same,Population Membrane Permeable-Phenotype (%),[1],0%
same,Population Mitochondria Different-Phenotype (%),[1],35% and 66%
same,Population Mitotic Cells (%),[1],67% and 43%
same,Population Normal (%),[1],93%
same,Population Pyknosed Nuclei (%),[1],11% and 16%
same,Population Tubulin-Different-Phenotype (%),[1],23% and 22%
same,Total Cell Count,[1],448 and 290
same,Population Apoptotic (%),[2],38% and 55%
same,Population Fragmented Nuclei (%),[2],9% and 5%
same,Population Healthy Nuclei (%),[2],75% and 77%
same,Population Hoechst High Intensity Objects (%),[2],10% and 9%
same,Population Membrane Permeable-Phenotype (%),[2],0%
same,Population Mitochondria Different-Phenotype (%),[2],62% and 61%
same,Population Mitotic Cells (%),[2],61% and 44%
same,Population Normal (%),[2],89% and 90%
same,Population Pyknosed Nuclei (%),[2],14% and 16%
same,Population Tubulin-Different-Phenotype (%),[2],45% and 25%
same,Total Cell Count,[2],348 and 404
same,Population Apoptotic (%),[3],38% and 51%
same,Population Fragmented Nuclei (%),[3],9%
same,Population Healthy Nuclei (%),[3],82% and 80%
same,Population Hoechst High Intensity Objects (%),[3],3% and 5%
same,Population Membrane Permeable-Phenotype (%),[3],0%
same,Population Mitochondria Different-Phenotype (%),[3],25% and 45%
same,Population Mitotic Cells (%),[3],61% and 48%
same,Population Normal (%),[3],96% and 94%
same,Population Pyknosed Nuclei (%),[3],7% and 10%
same,Population Tubulin-Different-Phenotype (%),[3],10% and 16%
same,Total Cell Count,[3],660 and 364
same,Population Apoptotic (%),[4],50% and 54%
same,Population Fragmented Nuclei (%),[4],12% and 11%
same,Population Healthy Nuclei (%),[4],77% and 78%
same,Population Hoechst High Intensity Objects (%),[4],5%
same,Population Membrane Permeable-Phenotype (%),[4],0% and 1%
same,Population Mitochondria Different-Phenotype (%),[4],40% and 42%
same,Population Mitotic Cells (%),[4],50% and 45%
same,Population Normal (%),[4],94%
same,Population Pyknosed Nuclei (%),[4],9% and 10%
same,Population Tubulin-Different-Phenotype (%),[4],32% and 20%
same,Total Cell Count,[4],463 and 534
same,Population Apoptotic (%),[5],36% and 38%
same,Population Fragmented Nuclei (%),[5],17% and 16%
same,Population Healthy Nuclei (%),[5],76%
same,Population Hoechst High Intensity Objects (%),[5],1% and 2%
same,Population Membrane Permeable-Phenotype (%),[5],1% and 0%
same,Population Mitochondria Different-Phenotype (%),[5],16% and 23%
same,Population Mitotic Cells (%),[5],63% and 61%
same,Population Normal (%),[5],98% and 97%
same,Population Pyknosed Nuclei (%),[5],5% and 6%
same,Population Tubulin-Different-Phenotype (%),[5],8% and 9%
same,Total Cell Count,[5],1114 and 636
same,Population Apoptotic (%),[6],33% and 23%
same,Population Fragmented Nuclei (%),[6],17% and 14%
same,Population Healthy Nuclei (%),[6],75% and 78%
same,Population Hoechst High Intensity Objects (%),[6],4%
same,Population Membrane Permeable-Phenotype (%),[6],2% and 1%
same,Population Mitochondria Different-Phenotype (%),[6],32% and 21%
same,Population Mitotic Cells (%),[6],66% and 76%
same,Population Normal (%),[6],95%
same,Population Pyknosed Nuclei (%),[6],7%
same,Population Tubulin-Different-Phenotype (%),[6],17% and 11%
same,Total Cell Count,[6],693 and 778
CC(C)(C)c1cc(NC(=O)Nc2ccc(-c3cn4c(n3)sc3cc(OCCN5CCOCC5)ccc34)cc2)no1 [QUIZARTINIB],Population Apoptotic (%),[1],27% and 34%
same,Population Fragmented Nuclei (%),[1],5%
same,Population Healthy Nuclei (%),[1],83% and 80%
same,Population Hoechst High Intensity Objects (%),[1],10% and 6%
same,Population Membrane Permeable-Phenotype (%),[1],0%
same,Population Mitochondria Different-Phenotype (%),[1],40% and 58%
same,Population Mitotic Cells (%),[1],72% and 65%
same,Population Normal (%),[1],89% and 93%
same,Population Pyknosed Nuclei (%),[1],11% and 14%
same,Population Tubulin-Different-Phenotype (%),[1],35% and 26%
same,Total Cell Count,[1],377 and 345
same,Population Apoptotic (%),[2],53% and 73%
same,Population Fragmented Nuclei (%),[2],7%
same,Population Healthy Nuclei (%),[2],71%
same,Population Hoechst High Intensity Objects (%),[2],23% and 12%
same,Population Membrane Permeable-Phenotype (%),[2],0%
same,Population Mitochondria Different-Phenotype (%),[2],78% and 81%
same,Population Mitotic Cells (%),[2],46% and 26%
same,Population Normal (%),[2],76% and 87%
same,Population Pyknosed Nuclei (%),[2],21%
same,Population Tubulin-Different-Phenotype (%),[2],68% and 63%
same,Total Cell Count,[2],324 and 293
same,Population Apoptotic (%),[3],41% and 38%
same,Population Fragmented Nuclei (%),[3],7% and 5%
same,Population Healthy Nuclei (%),[3],84%
same,Population Hoechst High Intensity Objects (%),[3],6% and 4%
same,Population Membrane Permeable-Phenotype (%),[3],0%
same,Population Mitochondria Different-Phenotype (%),[3],26% and 40%
same,Population Mitotic Cells (%),[3],58% and 61%
same,Population Normal (%),[3],93% and 95%
same,Population Pyknosed Nuclei (%),[3],7% and 10%
same,Population Tubulin-Different-Phenotype (%),[3],21% and 17%
same,Total Cell Count,[3],491 and 440
same,Population Apoptotic (%),[4],62% and 69%
same,Population Fragmented Nuclei (%),[4],8% and 9%
same,Population Healthy Nuclei (%),[4],79% and 78%
same,Population Hoechst High Intensity Objects (%),[4],16% and 9%
same,Population Membrane Permeable-Phenotype (%),[4],0%
same,Population Mitochondria Different-Phenotype (%),[4],63% and 75%
same,Population Mitotic Cells (%),[4],37% and 30%
same,Population Normal (%),[4],83% and 90%
same,Population Pyknosed Nuclei (%),[4],12% and 11%
same,Population Tubulin-Different-Phenotype (%),[4],57% and 50%
same,Total Cell Count,[4],413 and 321
same,Population Apoptotic (%),[5],21%
same,Population Fragmented Nuclei (%),[5],12% and 10%
same,Population Healthy Nuclei (%),[5],80% and 82%
same,Population Hoechst High Intensity Objects (%),[5],3% and 2%
same,Population Membrane Permeable-Phenotype (%),[5],2% and 0%
same,Population Mitochondria Different-Phenotype (%),[5],11% and 24%
same,Population Mitotic Cells (%),[5],78%
same,Population Normal (%),[5],96% and 97%
same,Population Pyknosed Nuclei (%),[5],6%
same,Population Tubulin-Different-Phenotype (%),[5],15% and 18%
same,Total Cell Count,[5],851 and 566
same,Population Apoptotic (%),[6],57% and 58%
same,Population Fragmented Nuclei (%),[6],9% and 11%
same,Population Healthy Nuclei (%),[6],77% and 73%
same,Population Hoechst High Intensity Objects (%),[6],9% and 12%
same,Population Membrane Permeable-Phenotype (%),[6],1% and 0%
same,Population Mitochondria Different-Phenotype (%),[6],40% and 59%
same,Population Mitotic Cells (%),[6],42% and 41%
same,Population Normal (%),[6],90% and 87%
same,Population Pyknosed Nuclei (%),[6],12% and 14%
same,Population Tubulin-Different-Phenotype (%),[6],35% and 37%
same,Total Cell Count,[6],583 and 392
